Values after ≈ are worked out from the molar mass of the structure shown.
How the values were obtained:
Type in all cases: functional
Staphylococcus aureus [1] = test: Antimicrobial activity against Staphylococcus aureus RCMB 010027 assessed as diameter of zone inhibition at 5 mg/ml after 24 hrs by agar well diffusion assay; conditions: RCMB 010027, 24 h, read-out: DIZ
Outline: (§1)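 Agar well diffusion: 100 µL of 1 x10^8 CFU/mL bacteria was spread on nutrient agar. 10 mm wells received 100 µL of compound at 5 mg/mL in DMSO, or ampicillin or gentamycin standards at 1 mg/mL. DMSO served as negative control. Plates were incubated 24 h at 37 °C. Inhibition zone diameter (mm) was measured as the mean of triplicates.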

[2] = test system: Staphylococcus epidermidis; test: Antimicrobial activity against Staphylococcus epidermidis RCMB 010024 assessed as diameter of zone inhibition at 5 mg/ml after 24 hrs by agar well diffusion assay; conditions: RCMB 010024, 24 h, read-out: DIZ; outline: as §1
Bacillus subtilis [3] = test: Antimicrobial activity against Bacillus subtilis RCMB 010063 assessed as diameter of zone inhibition at 5 mg/ml after 24 hrs by agar well diffusion assay; conditions: RCMB 010063, 24 h, read-out: DIZ; outline: as §1
Proteus vulgaris [4] = test: Antimicrobial activity against Proteus vulgaris RCMB 010085 assessed as diameter of zone inhibition at 5 mg/ml after 24 hrs by agar well diffusion assay; conditions: RCMB 010085, 24 h, read-out: DIZ; outline: as §1
Klebsiella pneumoniae [5] = test: Antimicrobial activity against Klebsiella pneumoniae RCMB 010093 assessed as diameter of zone inhibition at 5 mg/ml after 24 hrs by agar well diffusion assay; conditions: RCMB 010093, 24 h, read-out: DIZ; outline: as §1
Shigella flexneri [6] = test: Antimicrobial activity against Shigella flexneri RCMB 0100542 assessed as diameter of zone inhibition at 5 mg/ml after 24 hrs by agar well diffusion assay; conditions: RCMB 0100542, 24 h, read-out: DIZ; outline: as §1
Aspergillus fumigatus [7] = test: Antimicrobial activity against Aspergillus fumigatus RCMB 02564 assessed as diameter of zone inhibition at 5 mg/ml after 72 hrs by agar well diffusion assay; conditions: RCMB 02564, 72 h, read-out: DIZ
Outline: (§2)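 Fungi (1 x10^6 CFU/mL, 100 µL) were spread on Sabouraud dextrose agar. 10 mm wells were loaded with 100 µL of test solution at 5 mg/mL in DMSO, or amphotericin B standard at 1 mg/mL. A DMSO negative control was included. Plates were incubated 72 h at 28 °C. Inhibition zone diameter (mm) was recorded as the average of triplicate runs.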

Aspergillus clavatus [8] = test: Antimicrobial activity against Aspergillus clavatus RCMB 02593 assessed as diameter of zone inhibition at 5 mg/ml after 72 hrs by agar well diffusion assay; conditions: RCMB 02593, 72 h, read-out: DIZ; outline: as §2
Candida albicans [9] = test: Antimicrobial activity against Candida albicans RCMB 05035 assessed as diameter of zone inhibition at 5 mg/ml after 72 hrs by agar well diffusion assay; conditions: RCMB 05035, 72 h, read-out: DIZ; outline: as §2
Aspergillus fumigatus [10] = test: Antimicrobial activity against Aspergillus fumigatus RCMB 02564 after 72 hrs by macro-tube dilution technique; conditions: RCMB 02564, 72 h
Outline: (§3)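 Twofold macro-tube dilution following NCCLS guidance, run in malt extract broth. 10 mg compound in 2.0 mL DMSO in tube 1 was serially diluted 1:1 through tube 14 into 1.0 mL broth; tube 15 was the control. Culture was suspended to turbidity in 5.0 mL broth, 0.2 mL was diluted into 40 mL, and 1.0 mL was added per tube. Incubation was 72 h at 30 °C. MIC was the lowest concentration with no growth.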

Aspergillus clavatus [11] = test: Antimicrobial activity against Aspergillus clavatus RCMB 02593 after 72 hrs by macro-tube dilution technique; conditions: RCMB 02593, 72 h; outline: as §3
Candida albicans [12] = test: Antimicrobial activity against Candida albicans RCMB 05035 after 72 hrs by macro-tube dilution technique; conditions: RCMB 05035, 72 h; outline: as §3
Staphylococcus aureus [13] = test: Antimicrobial activity against Staphylococcus aureus RCMB 010027 after overnight incubation by macro-tube dilution technique
Outline: (§4)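 Macro-tube twofold dilution following NCCLS guidance, run in nutrient broth. The first tube held 10 mg compound in 2.0 mL DMSO and was serially halved 1:1 into 1.0 mL broth through tube 14; tube 15 was the control. The inoculum was suspended to turbidity in 5.0 mL broth, 0.2 mL was diluted into 40 mL, and 1.0 mL was added per tube. Tubes were incubated overnight at 37 °C. MIC was the lowest concentration with no growth.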

[14] = test system: Staphylococcus epidermidis; test: Antimicrobial activity against Staphylococcus epidermidis RCMB 010024 after overnight incubation by macro-tube dilution technique; outline: as §4
Bacillus subtilis [15] = test: Antimicrobial activity against Bacillus subtilis RCMB 010063 after overnight incubation by macro-tube dilution technique; outline: as §4
Proteus vulgaris [16] = test: Antimicrobial activity against Proteus vulgaris RCMB 010085 after overnight incubation by macro-tube dilution technique; outline: as §4
Klebsiella pneumoniae [17] = test: Antimicrobial activity against Klebsiella pneumoniae RCMB 010093 after overnight incubation by macro-tube dilution technique; outline: as §4
Shigella flexneri [18] = test: Antimicrobial activity against Shigella flexneri RCMB 0100542 after overnight incubation by macro-tube dilution technique; outline: as §4
Proteus vulgaris [19] = test: Potency index, ratio of Gentamycin IC50 to compound IC50 for Proteus vulgaris RCMB 010085

Row | Structure (SMILES) | zone of inhibition at 5000 µg/mL (Staphylococcus aureus [1]) | zone of inhibition at 5000 µg/mL [2] | zone of inhibition at 5000 µg/mL (Bacillus subtilis [3]) | zone of inhibition at 5000 µg/mL (Proteus vulgaris [4]) | zone of inhibition at 5000 µg/mL (Klebsiella pneumoniae [5]) | zone of inhibition at 5000 µg/mL (Shigella flexneri [6]) | zone of inhibition at 5000 µg/mL (Aspergillus fumigatus [7]) | zone of inhibition at 5000 µg/mL (Aspergillus clavatus [8]) | zone of inhibition at 5000 µg/mL (Candida albicans [9]) | MIC (Aspergillus fumigatus [10]) | MIC (Aspergillus clavatus [11]) | MIC (Candida albicans [12]) | MIC (Staphylococcus aureus [13]) | MIC [14] | MIC (Bacillus subtilis [15]) | MIC (Proteus vulgaris [16]) | MIC (Klebsiella pneumoniae [17]) | MIC (Shigella flexneri [18]) | Ratio (Proteus vulgaris [19])
1 | CCOC(=O)c1c(SC)nn(-c2ccc3ccccc3n2)c1N | 15.8 mm | 17.8 mm | 19.8 mm | 0 mm | 0 mm | 0 mm | 18.7 mm | 19.3 mm | 20.3 mm | 7.81 µg/mL (≈ 23.8 µM) | 7.81 µg/mL (≈ 23.8 µM) | 1.95 µg/mL (≈ 5.94 µM) | – | – | – | – | – | – | –
2 | CSc1nn(-c2ccc3ccccc3n2)c(N)c1C#N | 18.9 mm | 16.2 mm | 19.8 mm | 12.3 mm | 15.3 mm | 16.2 mm | 15.7 mm | 15.9 mm | 16.8 mm | – | – | – | – | – | – | – | – | – | –
3 | Clc1ccccc1C1CC(c2ccc(Oc3ccc4ccccc4n3)cc2)=NN1 (centres undefined) | 23.9 mm | 25.3 mm | 24.2 mm | 23.6 mm | 22.8 mm | 23.6 mm | 21.4 mm | 17.5 mm | 18.5 mm | 7.81 µg/mL (≈ 19.5 µM) | 15.6 µg/mL (≈ 39.1 µM) | 1.95 µg/mL (≈ 4.88 µM) | 0.97 µg/mL (≈ 2.43 µM) | 0.97 µg/mL (≈ 2.43 µM) | 1.95 µg/mL (≈ 4.88 µM) | 0.97 µg/mL (≈ 2.43 µM) | 1.95 µg/mL (≈ 4.88 µM) | 1.95 µg/mL (≈ 4.88 µM) | 2
4 | COc1ccc(C2CC(c3ccc(Oc4ccc5ccccc5n4)cc3)=NN2)cc1 (centres undefined) | 13.1 mm | 14.6 mm | 13.7 mm | 14.3 mm | 16.2 mm | 14.3 mm | 13.5 mm | 14.2 mm | 12.1 mm | – | – | – | – | – | – | – | – | – | –
5 | C(=N\Nc1ccc2ccccc2n1)/c1cn(-c2ccccc2)nc1-c1ccccc1 | 22.2 mm | 23.4 mm | 23.2 mm | 20.2 mm | 21.2 mm | 20.1 mm | 17.5 mm | 18.4 mm | 19.6 mm | 7.81 µg/mL (≈ 20.1 µM) | 15.6 µg/mL (≈ 40.1 µM) | 7.81 µg/mL (≈ 20.1 µM) | 3.9 µg/mL (≈ 10 µM) | 3.9 µg/mL (≈ 10 µM) | 1.97 µg/mL (≈ 5.06 µM) | 7.81 µg/mL (≈ 20.1 µM) | 3.9 µg/mL (≈ 10 µM) | 7.81 µg/mL (≈ 20.1 µM) | –
6 | Cc1ccc(-c2nn(-c3ccccc3)cc2/C=N/Nc2ccc3ccccc3n2)cc1 | 20.3 mm | 20.7 mm | 22.4 mm | 16.2 mm | 17.6 mm | 18.3 mm | 20.5 mm | 18.3 mm | 22.1 mm | 0.98 µg/mL (≈ 2.43 µM) | 7.81 µg/mL (≈ 19.4 µM) | 0.49 µg/mL (≈ 1.21 µM) | 1.95 µg/mL (≈ 4.83 µM) | 0.98 µg/mL (≈ 2.43 µM) | 0.49 µg/mL (≈ 1.21 µM) | 31.2 µg/mL (≈ 77.4 µM) | 7.81 µg/mL (≈ 19.4 µM) | 7.81 µg/mL (≈ 19.4 µM) | –
7 | Clc1ccc(-c2nn(-c3ccccc3)cc2/C=N/Nc2ccc3ccccc3n2)cc1 | 24.5 mm | 25.7 mm | 27.6 mm | 21.4 mm | 22.9 mm | 21.8 mm | 21.5 mm | 19.8 mm | 24.9 mm | 15.6 µg/mL (≈ 36.9 µM) | 7.81 µg/mL (≈ 18.4 µM) | 3.9 µg/mL (≈ 9.2 µM) | 0.97 µg/mL (≈ 2.29 µM) | 3.9 µg/mL (≈ 9.2 µM) | 0.97 µg/mL (≈ 2.29 µM) | 3.9 µg/mL (≈ 9.2 µM) | 3.9 µg/mL (≈ 9.2 µM) | 3.9 µg/mL (≈ 9.2 µM) | –
8 | Clc1ccccc1C1CC(c2ccc(Oc3ccc4ccccc4n3)cc2)=NN1c1ccccc1 (centres undefined) | 14.8 mm | 0 mm | 16.4 mm | 12.4 mm | 13.3 mm | 0 mm | 12.3 mm | 0 mm | 9.3 mm | – | – | – | – | – | – | – | – | – | –
9 | CCOC(=O)c1c(C)nn(-c2ccc3ccccc3n2)c1N | 20.3 mm | 17.3 mm | 20.2 mm | 13.6 mm | 15.9 mm | 16.8 mm | 16.3 mm | 18.6 mm | 19.8 mm | 31.2 µg/mL (≈ 105 µM) | 3.9 µg/mL (≈ 13.2 µM) | 1.95 µg/mL (≈ 6.58 µM) | 1.95 µg/mL (≈ 6.58 µM) | 15.6 µg/mL (≈ 52.7 µM) | 1.95 µg/mL (≈ 6.58 µM) | 125 µg/mL (≈ 422 µM) | 31.2 µg/mL (≈ 105 µM) | 15.6 µg/mL (≈ 52.7 µM) | –
10 | COc1ccc(C2=NNC(c3ccc(Oc4ccc5ccccc5n4)cc3)C2)cc1 (centres undefined) | 16.2 mm | 18.6 mm | 19.4 mm | 16.2 mm | 0 mm | 15.4 mm | 15.6 mm | 12.8 mm | 11.6 mm | – | – | – | – | – | – | – | – | – | –
11 | COc1ccc(C2=NN(c3ccccc3)C(c3ccc(Oc4ccc5ccccc5n4)cc3)C2)cc1 (centres undefined) | 12.1 mm | 13.1 mm | 0 mm | 13.5 mm | 15.9 mm | 14.4 mm | 16.2 mm | 14.5 mm | 11.6 mm | – | – | – | – | – | – | – | – | – | –
12 | N#Cc1c(-c2cccc(Cl)c2)nn(-c2ccc3ccccc3n2)c1N | 10.3 mm | 11.6 mm | 13.3 mm | 0 mm | 0 mm | 0 mm | 12.3 mm | 13.2 mm | 15.2 mm | – | – | – | – | – | – | – | – | – | –
13 | COc1ccc(C(=O)/C=C/c2ccc(Oc3ccc4ccccc4n3)cc2)cc1 | 8.7 mm | 10.6 mm | 0 mm | 0 mm | 7.2 mm | 0 mm | 10.7 mm | 11.5 mm | 0 mm | – | – | – | – | – | – | – | – | – | –
14 | Cc1nn(-c2ccc3ccccc3n2)c(N)c1C#N | 19.2 mm | 20.6 mm | 20.9 mm | 11.6 mm | 15.7 mm | 15.9 mm | 16.8 mm | 18.3 mm | 20.4 mm | 15.6 µg/mL (≈ 62.7 µM) | 7.8 µg/mL (≈ 31.3 µM) | 1.95 µg/mL (≈ 7.82 µM) | 3.9 µg/mL (≈ 15.6 µM) | 0.98 µg/mL (≈ 3.93 µM) | 0.98 µg/mL (≈ 3.93 µM) | 500 µg/mL (≈ 2010 µM) | 31.2 µg/mL (≈ 125 µM) | 31.2 µg/mL (≈ 125 µM) | –
